Converted amounts (≈) assume the structure as drawn. Read-outs that look alike come from different tables or passages of the source.
Legend:
[1] = cited from earlier work; for solid form of precipitate during dispersion: dispersion (dilution in bile) ref 13; for solid form of precipitate during digestion: in vitro digestion of LBFs ref 11-17; for solid form of precipitate in vitro and in vivo: drug loaded into LBFs ref 41
[2] = Drug solubility in lipolysis medium; format: physicochemical; details: for solubility fold-increase between dispersion and digestion media: IIIA-LC; for solubility at 24 h: dispersion medium of blank (placebo) LBF lipolysis, all LBFs, pH 6.5
Method in brief: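 Placebo LBF digested in pH 6.5 buffer (2 mM Tris-maleate, 1.4 mM CaCl2·2H2O, 150 mM NaCl, FaSSIF 3.0 mM taurocholate/0.75 mM lecithin), 37 °C, porcine pancreatin. Media sampled at 10 min dispersion and 60 min digestion, lipase inhibited with 4-bromophenyl boronic acid, centrifuged. Supernatant shaken with excess crystalline drug at 37 °C, pH readjusted to 6.5. HPLC at 5 h and 24 h; value is mean of 24 h triplicates.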

[3] = Acid/base/neutral class and ionization at the pH of lipolysis; format: physicochemical; details: pH 6.5
Dose number = format: physicochemical; details: for Do value: 80% loading, lipid-rich LBFs after digestion, maximum-value of 0.5 observed; for Do 80%: 80% of maximum drug load, 45 mL digestion medium; for lipolysis Do: applied drug load during in vitro lipolysis
[4] = Maximum drug loading capacity; format: physicochemical; details: 37 °C, mean (sd)
[5] = Solid state characterization of drug precipitate; format: physicochemical; details: IIIB-MC, 60 min of digestion, PLM and Raman
Method in brief: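 Drug-loaded IIIB-MC (1.25 g in 45 mL medium, pH-stat 6.5, 37 °C) digested with pancreatin. The pellet at 60 min was imaged immediately by crossed-polarizer light microscopy. Raman used 785 nm at 400 mW over 100–1890 cm–1, with SNV baseline correction and blank-pellet background correction. References were crystalline drug, blank and drug-spiked blank pellets, and melt-quenched amorphous drug.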

[6] = In vitro lipolysis of drug-loaded IIIB-MC, quantification of precipitated drug; format: physicochemical; details: for degree of precipitated drug: 60 min of digestion; for precipitation during lipolysis at 80% loading: data not shown

Do 80% (Dose number; IIIA-LC) | Do 80% (Dose number; IIIB-MC) | Do 80% (Dose number; IV) | maximum drug loading capacity (loading) ([4]; IIIA-LC) | maximum drug loading capacity (loading) ([4]; IIIB-MC) | maximum drug loading capacity (loading) ([4]; IV) | solid form of precipitated drug in the pellet [5] | SMILES | solid form of precipitate during digestion [1] | also measured
4.9 | 9.5 | 13.5 | 16.4 (0.7) mg/g | 38.8 (1.4) mg/g | 50.1 (1.2) mg/g | crystalline form | C#C[C@]1(O)CC[C@H]2[C@@H]3CCC4=Cc5oncc5C[C@]4(C)[C@H]3CC[C@@]21C [Danazol] | crystalline form | lipolysis Do (Dose number; IIIB-MC): 4.8; solid form of precipitate in previous in vitro lipolysis studies [1]: crystalline form; solid form of precipitate in vitro and in vivo [1]: crystalline form
6.8 | 9.1 | 11.1 | 75.4 (4.7) mg/g | 176.2 (2.1) mg/g | 218.0 (9.3) mg/g | crystalline and amorphous mixture | CCOC(=O)C1=C(C)NC(C)=C(C(=O)OC)C1c1cccc(Cl)c1Cl (stereo not shown) [Felodipine] | – | lipolysis Do (Dose number; IIIB-MC): 9.1
1.4 | 2.9 | 4.6 | – | – | – | crystalline form | COC1=CC(=O)C[C@@H](C)[C@]12Oc1c(Cl)c(OC)cc(OC)c1C2=O [Griseofulvin] | – | degree of precipitated drug [6]: 11%; precipitation during lipolysis at 80% loading [6]: did not precipitate
0.0 | 0.1 | 0.4 | 3.9 (1.2) mg/g | 17.7 (1.2) mg/g | 21.5 (2.1) mg/g | – | O=C(CCCN1CCC(O)(c2ccc(Cl)cc2)CC1)c1ccc(F)cc1 [Haloperidol] | – | solubility fold-increase between dispersion and digestion media [2]: 11 fold; extent of ionization [3]: 99%; Do value (Dose number): ≤ 1
0.7 | 1.6 | 2.4 | 31.9 (1.1) mg/g | 84.7 (3.5) mg/g | 121.3 (4.2) mg/g | crystalline and amorphous mixture | COc1ccc2c(c1)c(CC(=O)O)c(C)n2C(=O)c1ccc(Cl)cc1 [Indomethacin] | – | solubility at 24 h [2]: 1500 to 1700 µg/mL (≈ 4.19 to 4.75 mM); degree of precipitated drug [6]: 2%; precipitation during lipolysis at 80% loading [6]: did not precipitate
0.2 | 0.5 | 1.4 | 9.7 (1.2) mg/g | 23.0 (1.0) mg/g | 29.9 (1.5) mg/g | – | CC(=O)N1CCN(c2ccc(OCC3COC(Cn4ccnc4)(c4ccc(Cl)cc4Cl)O3)cc2)CC1 (stereo not shown) [Ketoconazole] | – | solubility fold-increase between dispersion and digestion media [2]: 2 fold; extent of ionization [3]: 42%; Do value (Dose number): ≤ 1
14.5 | 54.6 | 55.8 | 13.6 (0.4) mg/g | 50.9 (1.6) mg/g | 80.7 (4.5) mg/g | hydrate form | O=C(Nc1ccc([N+](=O)[O-])cc1Cl)c1cc(Cl)ccc1O [Niclosamide] | – | solubility at 24 h [2]: < 80 µg/mL; lipolysis Do (Dose number; IIIB-MC): 11.1

The remaining lines, values behind:

SMILES | Do 80% (Dose number; IIIA-LC) | Do 80% (Dose number; IIIB-MC) | Do 80% (Dose number; IV) | maximum drug loading capacity (loading) ([4]; IIIA-LC) | maximum drug loading capacity (loading) ([4]; IIIB-MC) | maximum drug loading capacity (loading) ([4]; IV) | solid form of precipitated drug in the pellet [5] | solid form of precipitate during digestion [1] | also measured
COc1ccccc1OCCNCC(O)COc1cccc2[nH]c3ccccc3c12 (stereo not shown) [Carvedilol] | – | – | – | – | – | – | – | amorphous form | solid form of precipitate during dispersion [1]: crystalline form
C(=C\c1ccccc1)/CN1CCN(C(c2ccccc2)c2ccccc2)CC1 [Cinnarizine] | 0.2 | 0.5 | 2.1 | 34.5 (3.2) mg/g | 41.8 (0.7) mg/g | 43.2 (1.7) mg/g | – | amorphous character or in a molecular dispersion with digestion components | solubility fold-increase between dispersion and digestion media [2]: 6 fold; extent of ionization [3]: 90%; Do value (Dose number): ≤ 1; solid form of precipitated material ([1]; pH 4.0, 5.5, and 6.5 (ionized) ref 12): noncrystalline; solid form of precipitated material ([1]; pH 8.0 (unionized) ref 12): crystalline
CC(C)OC(=O)C(C)(C)Oc1ccc(C(=O)c2ccc(Cl)cc2)cc1 [Fenofibrate] | – | – | – | – | – | – | – | crystalline form | solid form of precipitate in vitro and in vivo [1]: crystalline form
CCOC(=O)N1CCC(=C2c3ccc(Cl)cc3CCc3cccnc32)CC1 [Loratidine] | – | – | – | – | – | – | – | crystalline form | solid form of precipitate during dispersion [1]: crystalline form
CCC(C)(C)C(=O)O[C@H]1C[C@@H](C)C=C2C=C[C@H](C)[C@H](CC[C@@H]3C[C@@H](O)CC(=O)O3)[C@H]21 [Simvastatin] | – | – | – | – | – | – | – | amorphous form | –
Cc1c(Cl)cccc1Nc1ccccc1C(=O)O [Tolfenamic acid] | – | – | – | – | – | – | – | crystalline form | –

Source: publication PMC6209313 (Molecular Pharmaceutics, 2018)
